Laboratory results published in ChEMBL document CHEMBL4229446, “Development of Novel Monoamine Oxidase-B (MAO-B) Inhibitors with Reduced Blood-Brain Barrier Permeability for the Potential Management of Noncentral Nervous System (CNS) Diseases” (J Med Chem, 2018).

Test system: P-gp (MDR1)
Test: Efflux ratio of apparent permeability in MDCK2-MDR1 cells at 10 uM after 1 hr in absence of P-gp inhibitor verapamil by UPLC-MS/MS analysis
Assay type: ADME, cell-based, Canis lupus familiaris
Conditions: dog, MDCK-MDR1
Outline: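 MDCK-WT (MEM-α/10% FBS) or MDCK-MDR1 II (DMEM/10% FBS) cells were grown 3 days on 12-well transwells. Integrity was checked by TEER and 100 μM Lucifer yellow. Cells were washed in HBSS/10 mM HEPES. Compound at 10 μM was added apically or basally, in triplicate, ±100 μM verapamil. Receiver sampled at 1 h by UPLC-MS/MS. Efflux ratio = Papp B→A / Papp A→B.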

SMILES | efflux ratio at 1 h, 10 µM
O=C(O)COCCN1CCN(C(c2ccccc2)c2ccc(Cl)cc2)CC1 (stereo not given) [CETIRIZINE] | 4.12
C[C@H](Cc1ccc(OCc2ccc(Cl)c(Cl)c2)cc1)N(C)CC(=O)O | 3.07

Test system: Mus musculus
Test: Acute toxicity in C57BL/6 mouse assessed as abnormal clinical signs at […], po administered as single dose measured after 24 hrs post-injection
Assay type: organism-based
Conditions: in vivo

SMILES | Activity
C[C@H](Cc1ccc(OCc2ccc(Cl)c(Cl)c2)cc1)N(C)CC(=O)O | Non-Toxic

Test system: not listed separately
Test: Efflux ratio of apparent permeability in MDCK-WT cells at 10 uM after 1 hr in absence of P-gp inhibitor verapamil by UPLC-MS/MS analysis
Conditions: dog

SMILES | efflux ratio at 1 h, 10 µM
O=C(O)COCCN1CCN(C(c2ccccc2)c2ccc(Cl)cc2)CC1 (stereo not given) [CETIRIZINE] | 3
C[C@H](Cc1ccc(OCc2ccc(Cl)c(Cl)c2)cc1)N(C)CC(=O)O | 1.45

Test system: not listed separately
Test: Tmax in C57BL/6 mouse brain at 22 mg/kg, iv administered as single dose measured 24 hrs by UPLC-MS/MS analysis
Assay type: ADME, organism-based
Conditions: not given
Outline: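 Brains weighed, portion bead-homogenised in 50 mM ammonium formate, extracted in acidified organic solvent, quantified by UPLC-MS/MS. ng/g taken as ng/mL. Tmax from noncompartmental analysis.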

SMILES | Tmax
C[C@H](Cc1ccc(OCc2ccc(Cl)c(Cl)c2)cc1)N(C)CC(=O)O | 4 h

Test system: not listed separately
Test: Metabolic stability in mouse plasma assessed as parent compound remaining at 5 uM after 4 hrs by UPLC-MS/MS analysis
Assay type: ADME, cell-free
Conditions: read-out: Stability
Outline: (§1)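 Compound at 5 μM was incubated in mouse or human plasma at 37 °C with shaking. Sampled at 0, 5, 15, 30, 60, 120 and 240 min and stopped with ice-cold acetonitrile/0.1% formic acid containing internal standard. Supernatants analysed by UPLC-MS/MS for parent remaining. Run in triplicate.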

SMILES | remaining at 4 h, 5 µM
C[C@H](Cc1ccc(OCc2ccc(Cl)c(Cl)c2)cc1)N(C)CC(=O)O | ≥ 75%

Test system: not listed separately
Test: AUClast in C57BL/6 mouse brain at 22 mg/kg, iv administered as single dose measured 24 hrs by UPLC-MS/MS analysis
Assay type: ADME, organism-based
Set-up: dose 22 mg/kg, route intravenous, time 0 - last
Conditions: not given
Outline: (§2)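 21 animals dosed at 0 min, 3 sacrificed at each of 0, 5, 15, 30 min, 1, 4 and 24 h. Plasma was extracted by protein precipitation with phospholipid removal. Brain was weighed, bead-homogenised in 50 mM ammonium formate and extracted in acidified organic solvent. Quantified by UPLC-MS/MS (MRM). Brain ng/g taken as ng/mL. Parameters came from noncompartmental analysis. Kp = AUClast brain/plasma.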

SMILES | AUC(0-t) at 24 h
C[C@H](Cc1ccc(OCc2ccc(Cl)c(Cl)c2)cc1)N(C)CC(=O)O | 7.45 µg·h/mL

Test system: not listed separately
Test: Apparent half-life of the terminal disposition phase in C57BL/6 mouse plasma at 22 mg/kg, iv administered as single dose measured 24 hrs by UPLC-MS/MS analysis
Assay type: ADME, organism-based
Conditions: read-out: t1/2 lambda z (converted)
Outline: as §2

SMILES | half-life
C[C@H](Cc1ccc(OCc2ccc(Cl)c(Cl)c2)cc1)N(C)CC(=O)O | 3.97 h

Test system: not listed separately
Test: Metabolic stability in human plasma assessed as parent compound remaining at 5 uM after 4 hrs by UPLC-MS/MS analysis
Assay type: ADME, cell-free
Conditions: read-out: Stability
Outline: as §1

SMILES | remaining at 4 h, 5 µM
C[C@H](Cc1ccc(OCc2ccc(Cl)c(Cl)c2)cc1)N(C)CC(=O)O | ≥ 75%

Molecular target: T1, Amine oxidase [flavin-containing] A (Homo sapiens, UniProt P21397)
T1 sequence (P21397 whole entry): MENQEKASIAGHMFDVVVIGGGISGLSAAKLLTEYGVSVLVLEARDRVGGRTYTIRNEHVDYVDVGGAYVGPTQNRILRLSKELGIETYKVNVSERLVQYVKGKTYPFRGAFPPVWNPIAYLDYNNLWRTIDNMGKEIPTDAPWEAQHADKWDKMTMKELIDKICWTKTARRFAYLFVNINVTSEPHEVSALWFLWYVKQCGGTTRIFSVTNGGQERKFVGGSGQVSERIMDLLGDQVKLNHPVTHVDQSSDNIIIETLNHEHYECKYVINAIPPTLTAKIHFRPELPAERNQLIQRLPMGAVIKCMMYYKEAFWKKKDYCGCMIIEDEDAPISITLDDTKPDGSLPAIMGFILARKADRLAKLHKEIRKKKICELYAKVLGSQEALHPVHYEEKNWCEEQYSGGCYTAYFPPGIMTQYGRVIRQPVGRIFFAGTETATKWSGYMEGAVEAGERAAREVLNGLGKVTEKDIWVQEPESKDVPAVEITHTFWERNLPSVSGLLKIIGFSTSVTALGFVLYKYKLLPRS
Test: Inhibition of human recombinant MAO-A expressed in baculovirus infected BTI-TN-5B1-4 insect cells using tyramine as substrate preincubated for 1 hr followed by substrate addition and measured after 30 mins by resazurin dye-based fluorescence assay
Conditions: not given

SMILES | IC50
COC(=O)[C@H](Cc1ccc(OCc2ccccc2)cc1)N(C)CC(=O)O | > 50 µM
C[C@H](Cc1ccc(OCc2ccccc2C#N)cc1)N(C)CC(=O)O | > 50 µM
CN(CC(=O)O)[C@H](CO)Cc1ccc(OCc2ccccc2)cc1 | > 50 µM
C[C@H](Cc1ccc(OCc2ccccc2Cl)cc1)N(C)CC(=O)O | > 50 µM
C[C@H](Cc1ccc(OCc2ccc(Cl)c(Cl)c2)cc1)N(C)CC(=O)O | 41.4 µM

Molecular target: T2, Amine oxidase [flavin-containing] B (Homo sapiens, UniProt P27338)
T2 sequence (P27338 whole entry): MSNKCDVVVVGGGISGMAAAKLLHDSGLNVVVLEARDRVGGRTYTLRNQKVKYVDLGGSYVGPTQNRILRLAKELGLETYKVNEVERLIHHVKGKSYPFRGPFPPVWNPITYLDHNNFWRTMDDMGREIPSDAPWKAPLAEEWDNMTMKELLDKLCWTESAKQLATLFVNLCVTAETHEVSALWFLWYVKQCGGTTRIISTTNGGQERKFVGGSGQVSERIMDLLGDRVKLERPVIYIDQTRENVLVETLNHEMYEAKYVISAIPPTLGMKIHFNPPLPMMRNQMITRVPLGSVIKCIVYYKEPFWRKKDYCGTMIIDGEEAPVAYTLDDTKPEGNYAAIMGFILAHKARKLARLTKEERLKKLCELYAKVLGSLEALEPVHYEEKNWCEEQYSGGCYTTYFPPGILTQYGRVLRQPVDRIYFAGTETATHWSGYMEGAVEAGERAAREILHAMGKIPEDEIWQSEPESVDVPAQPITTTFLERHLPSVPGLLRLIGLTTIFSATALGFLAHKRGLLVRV
Test: Inhibition of human recombinant MAO-B expressed in baculovirus infected BTI-TN-5B1-4 insect cells using benzylamine as substrate preincubated for 1 hr followed by substrate addition and measured after 30 mins by resazurin dye-based fluorescence assay
Assay type: cell-based
Conditions: not given

SMILES | IC50
COC(=O)[C@H](Cc1ccc(OCc2ccccc2)cc1)N(C)CC(=O)O | 7.93 µM
C[C@H](Cc1ccc(OCc2ccccc2C#N)cc1)N(C)CC(=O)O | 14.1 µM
CN(CC(=O)O)[C@H](CO)Cc1ccc(OCc2ccccc2)cc1 | 1.01 µM
C[C@H](Cc1ccc(OCc2ccccc2Cl)cc1)N(C)CC(=O)O | 0.713 µM
C[C@H](Cc1ccc(OCc2ccc(Cl)c(Cl)c2)cc1)N(C)CC(=O)O | 0.218 µM

Test system: not listed separately
Test: Metabolic stability in human liver microsomes assessed as parent compound remaining at 1 uM after 60 mins by UPLC-MS/MS analysis
Assay type: ADME, microsome
Conditions: liver microsomes, read-out: Stability
Outline: (§3)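 Compound at 1 μM with 0.5 mg/mL mouse or human liver microsomes in 100 mM potassium phosphate pH 7.4, 3.3 mM MgCl2, 1 mM NADPH, at 37 °C. Started with NADPH; minus-NADPH control run. Stopped at 0, 5, 15, 30, 45 and 60 min with acetonitrile/formic acid plus internal standard. Parent remaining by UPLC-MS/MS, in triplicate.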

SMILES | remaining at 1 h, 1 µM
C[C@H](Cc1ccc(OCc2ccc(Cl)c(Cl)c2)cc1)N(C)CC(=O)O | ≥ 90%

Test system: not listed separately
Test: Ratio of AUClast in brain to plasma in C57BL/6 mouse at 22 mg/kg, iv administered as single dose measured 24 hrs by UPLC-MS/MS analysis
Assay type: ADME, organism-based
Conditions: not given
Outline: as §2

SMILES | Kp at 24 h
C[C@H](Cc1ccc(OCc2ccc(Cl)c(Cl)c2)cc1)N(C)CC(=O)O | 0.09

Test system: not listed separately
Test: Metabolic stability in mouse liver microsomes assessed as parent compound remaining at 1 uM after 60 mins in presence of NADPH by UPLC-MS/MS analysis
Assay type: ADME, microsome
Conditions: read-out: Stability
Outline: as §3

SMILES | remaining at 1 h, 1 µM
C[C@H](Cc1ccc(OCc2ccc(Cl)c(Cl)c2)cc1)N(C)CC(=O)O | 89.5%

Test system: not listed separately
Test: Metabolic stability in cryopreserved mouse hepatocytes assessed as parent compound remaining at 1 uM after 60 mins by UPLC-MS/MS analysis
Assay type: ADME, cell-based, Hepatocyte
Conditions: read-out: Stability

SMILES | remaining at 1 h, 1 µM
C[C@H](Cc1ccc(OCc2ccc(Cl)c(Cl)c2)cc1)N(C)CC(=O)O | ≥ 90%

Test system: Mus musculus
Test: Acute toxicity in C57BL/6 mouse assessed as abnormal clinical signs at […], iv administered as single dose measured after 24 hrs post-injection
Assay type: organism-based
Conditions: in vivo

SMILES | Activity
C[C@H](Cc1ccc(OCc2ccc(Cl)c(Cl)c2)cc1)N(C)CC(=O)O | Non-Toxic

Test system: not listed separately
Test: Cmax in C57BL/6 mouse brain at 22 mg/kg, iv administered as single dose measured 24 hrs by UPLC-MS/MS analysis
Assay type: ADME, organism-based
Set-up: dose 22 mg/kg, route intravenous
Conditions: not given
Outline: as §2

SMILES | Cmax
C[C@H](Cc1ccc(OCc2ccc(Cl)c(Cl)c2)cc1)N(C)CC(=O)O | 0.455 µg/mL

Test system: Mus musculus
Test: Acute toxicity in C57BL/6 mouse assessed as abnormal clinical signs at […], sc administered as single dose measured after 24 hrs post-injection
Assay type: organism-based
Conditions: in vivo

SMILES | Activity
C[C@H](Cc1ccc(OCc2ccc(Cl)c(Cl)c2)cc1)N(C)CC(=O)O | Non-Toxic

Test system: not listed separately
Test: Tmax in C57BL/6 mouse plasma at 22 mg/kg, iv administered as single dose measured 24 hrs by UPLC-MS/MS analysis
Assay type: ADME, organism-based
Conditions: not given
Outline: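 Plasma cleaned by protein precipitation with phospholipid removal, then UPLC-MS/MS in MRM mode. Tmax obtained by noncompartmental analysis.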

SMILES | Tmax
C[C@H](Cc1ccc(OCc2ccc(Cl)c(Cl)c2)cc1)N(C)CC(=O)O | 5 min

Test system: not listed separately
Test: Cmax in C57BL/6 mouse plasma at 22 mg/kg, iv administered as single dose measured 24 hrs by UPLC-MS/MS analysis
Assay type: ADME, organism-based
Set-up: dose 22 mg/kg, route intravenous
Conditions: not given
Outline: as §2

SMILES | Cmax
C[C@H](Cc1ccc(OCc2ccc(Cl)c(Cl)c2)cc1)N(C)CC(=O)O | 16.2 µg/mL

Test system: not listed separately
Test: AUClast in C57BL/6 mouse plasma at 22 mg/kg, iv administered as single dose measured 24 hrs by UPLC-MS/MS analysis
Assay type: ADME, organism-based
Set-up: dose 22 mg/kg, time 0 - last, route intravenous
Conditions: not given
Outline: as §2

SMILES | AUC(0-t) at 24 h
C[C@H](Cc1ccc(OCc2ccc(Cl)c(Cl)c2)cc1)N(C)CC(=O)O | 82 µg·h/mL
